The structures appear in SMILES notation.

In data set [1] the target is T1, Broad substrate specificity ATP-binding cassette transporter ABCG2 (Homo sapiens, UniProt Q9UNQ0).
T1 sequence (Q9UNQ0 whole entry): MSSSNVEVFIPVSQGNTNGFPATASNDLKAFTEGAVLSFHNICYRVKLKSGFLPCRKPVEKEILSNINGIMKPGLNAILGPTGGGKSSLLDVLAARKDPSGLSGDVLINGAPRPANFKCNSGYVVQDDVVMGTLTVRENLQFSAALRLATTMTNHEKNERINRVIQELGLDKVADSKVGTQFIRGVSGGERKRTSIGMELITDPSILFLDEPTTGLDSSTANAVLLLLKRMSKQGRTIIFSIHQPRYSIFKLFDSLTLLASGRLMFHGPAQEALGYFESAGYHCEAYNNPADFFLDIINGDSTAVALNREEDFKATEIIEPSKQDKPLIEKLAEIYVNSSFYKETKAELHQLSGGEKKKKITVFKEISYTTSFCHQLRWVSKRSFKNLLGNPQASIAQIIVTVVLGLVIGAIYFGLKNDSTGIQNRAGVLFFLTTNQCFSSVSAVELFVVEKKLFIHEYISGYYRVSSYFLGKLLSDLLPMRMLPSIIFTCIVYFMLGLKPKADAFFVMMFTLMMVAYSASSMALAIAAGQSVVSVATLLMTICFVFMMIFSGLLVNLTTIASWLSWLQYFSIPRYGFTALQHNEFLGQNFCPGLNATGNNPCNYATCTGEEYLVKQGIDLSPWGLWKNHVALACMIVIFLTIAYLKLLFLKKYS
Description: Observed permeability in MDCK2 cells expressing human ABCG2 assessed as ABCG2-mediated apical to basolateral transport at 10 uM after 0.5 to 1 hrs by HPLC method. The settings on record: mdck-ii. The format is ADME, cell-based. In a few lines: (§1)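 Mock (empty pcDNA3.1) or rat Abcg2/human ABCG2-transfected MDCKII, G418-selected, seeded on 3.0-μm Transwell filters at 1.0×10^6 cells/well, grown 4 days to TEER >200 Ω·cm². Single isomer loaded apical or basolateral in serum-free Opti-MEM I with 0.2 μCi/ml [3H]mannitol, 37°C 5% CO2. Receiver sampled at 0.5 and 1 h. Quantified by HPLC-UV 290 nm. Permeability = initial rate/(area × donor concentration). Efflux ratio = B→A rate / A→B rate. n = 3, mean ± S.D.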

The target of data set [2] is T1, Broad substrate specificity ATP-binding cassette transporter ABCG2. Description: Observed permeability in MDCK2 cells expressing human ABCG2 assessed as ABCG2-mediated apical to basolateral transport at 50 uM after 0.5 to 1 hrs by HPLC method. The format is ADME, cell-based. The settings on record: mdck-ii. A digest of the protocol:
as §1

Data set [3] shares this target. In words: Observed permeability in MDCK2 cells expressing human ABCG2 assessed as ABCG2-mediated basolateral to apical transport at 30 uM after 0.5 to 1 hrs by HPLC method. The settings on record: mdck-ii. The format is ADME, cell-based. In a few lines: as §1
The target is the same in data set [4]. In words: Observed permeability in MDCK2 cells expressing human ABCG2 assessed as ABCG2-mediated basolateral to apical transport at 200 uM after 0.5 to 1 hrs by HPLC method. Format: ADME, cell-based. The settings on record: mdck-ii. In a few lines:
as §1

Data set [5] concerns the target T2, ABCG2 (Homo sapiens, UniProt Q9UNQ0).
T2 sequence (Q9UNQ0 whole entry): T1 sequence (Q9UNQ0 whole entry)
Description: Asymmetry efflux ratio in MDCK2 cells expressing human ABCG2 assessed as ABCG2-mediated drug transport ratio at 3 uM after 0.5 to 1 hrs by HPLC method. The format is ADME, cell-based. In a few lines:
as §1

For data set [6], the target named is T2, ABCG2. Description: Asymmetry efflux ratio in MDCK2 cells expressing human ABCG2 assessed as ABCG2-mediated drug transport ratio at 10 uM after 0.5 to 1 hrs by HPLC method. Format: ADME, cell-based. In a few lines:
as §1

For data set [7], the target named is T2, ABCG2. Description: Asymmetry efflux ratio in MDCK2 cells expressing human ABCG2 assessed as ABCG2-mediated drug transport ratio at 50 uM after 0.5 to 1 hrs by HPLC method. The format is ADME, cell-based. A digest of the protocol: as §1
Data set [8] concerns the target T3, Broad substrate specificity ATP-binding cassette transporter ABCG2 (Rattus norvegicus, UniProt Q80W57).
T3 sequence (Q80W57 whole entry): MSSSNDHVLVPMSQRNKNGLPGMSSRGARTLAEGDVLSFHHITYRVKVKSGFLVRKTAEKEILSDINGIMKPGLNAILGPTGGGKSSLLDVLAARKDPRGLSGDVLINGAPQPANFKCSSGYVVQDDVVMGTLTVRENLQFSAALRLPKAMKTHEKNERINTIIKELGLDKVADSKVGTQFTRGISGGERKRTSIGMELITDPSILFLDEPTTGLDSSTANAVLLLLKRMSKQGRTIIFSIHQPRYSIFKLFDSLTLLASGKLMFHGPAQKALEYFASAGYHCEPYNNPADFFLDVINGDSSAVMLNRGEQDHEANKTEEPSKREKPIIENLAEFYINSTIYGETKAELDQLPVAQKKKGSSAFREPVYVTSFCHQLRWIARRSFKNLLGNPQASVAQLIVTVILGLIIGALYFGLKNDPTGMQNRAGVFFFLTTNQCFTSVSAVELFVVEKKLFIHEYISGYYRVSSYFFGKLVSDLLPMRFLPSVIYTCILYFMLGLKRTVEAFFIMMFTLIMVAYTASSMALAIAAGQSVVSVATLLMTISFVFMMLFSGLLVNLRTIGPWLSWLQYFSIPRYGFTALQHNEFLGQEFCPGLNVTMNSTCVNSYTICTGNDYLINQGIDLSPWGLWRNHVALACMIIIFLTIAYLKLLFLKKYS
In words: Observed permeability in MDCK2 cells expressing rat ABCG2 assessed as ABCG2-mediated apical to basolateral transport at 50 uM after 0.5 to 1 hrs by HPLC method. Format: ADME, cell-based. The settings on record: mdck-ii. A digest of the protocol:
as §1

Data set [9] deals with T3, Broad substrate specificity ATP-binding cassette transporter ABCG2. In words: Observed permeability in MDCK2 cells expressing rat ABCG2 assessed as ABCG2-mediated apical to basolateral transport at 200 uM after 0.5 to 1 hrs by HPLC method. The format is ADME, cell-based. The settings on record: mdck-ii. A digest of the protocol:
as §1

The target is the same in data set [10]. Description: Observed permeability in MDCK2 cells expressing rat ABCG2 assessed as ABCG2-mediated basolateral to apical transport at 3 uM after 0.5 to 1 hrs by HPLC method. The format is ADME, cell-based. The settings on record: mdck-ii. In a few lines: as §1
Data set [11] has the same target. In words: Observed permeability in MDCK2 cells expressing rat ABCG2 assessed as ABCG2-mediated basolateral to apical transport at 10 uM after 0.5 to 1 hrs by HPLC method. Format: ADME, cell-based. The settings on record: mdck-ii. A digest of the protocol: as §1
For data set [12] the target is unchanged. In words: Observed permeability in MDCK2 cells expressing rat ABCG2 assessed as ABCG2-mediated basolateral to apical transport at 200 uM after 0.5 to 1 hrs by HPLC method. The settings on record: mdck-ii. Format: ADME, cell-based. In a few lines: as §1
The target in data set [13] is T4, ABCG2 (Rattus norvegicus, UniProt Q80W57).
T4 sequence (Q80W57 whole entry): T3 sequence (Q80W57 whole entry)
In words: Asymmetry efflux ratio in MDCK2 cells expressing rat ABCG2 assessed as ABCG2-mediated drug transport ratio at 3 uM after 0.5 to 1 hrs by HPLC method. Format: ADME, cell-based. A digest of the protocol:
as §1

Data set [14] can be described thus: Observed permeability in MDCK2 cells assessed as basolateral to apical transport at 3 uM after 0.5 to 1 hrs by HPLC method. Format: ADME, cell-based, Canis lupus familiaris. The settings on record: dog, mdck-ii. In a few lines: as §1
A short description of data set [15]: Observed permeability in MDCK2 cells assessed as basolateral to apical transport at 3 to 200 uM after 0.5 to 1 hrs by HPLC method. The settings on record: dog, mdck-ii. Format: ADME, cell-based, Canis lupus familiaris. In a few lines:
as §1

Data set [16] can be described thus: Asymmetry efflux ratio in MDCK2 cells assessed as drug transport ratio at 50 uM after 0.5 to 1 hrs by HPLC method. The settings on record: dog, MDCK. The format is ADME, cell-based, Canis lupus familiaris, MDCK-II. In a few lines:
as §1

For orientation: efflux ratio means a quotient of directional permeabilities that is used to spot active efflux. Consider `COc1ccnc(C[S@+]([O-])c2nc3cc(OC(F)F)ccc3[nH]2)c1OC`, for which the Papp is on record as 31.6 uL/hr/cm2 in [1]; 109 uL/hr/cm2 in [2]; 211 uL/hr/cm2 in [3]; 132 uL/hr/cm2 in data set [4]; 109 uL/hr/cm2 in data set [8]; 127 uL/hr/cm2 in data set [9]. The Papp in [10] was found to be 253 uL/hr/cm2; in [11], 224 uL/hr/cm2; in data set [12], 136 uL/hr/cm2; in data set [14] it was 120 uL/hr/cm2; in [15], 127 uL/hr/cm2. Moreover, the values for the efflux ratio at 3 µM on ABCG2 [5] and on ABCG2 [13] were 15 and 34, respectively. For the same molecule, the efflux ratio at 10 µM on ABCG2 [6] is 8.06. The efflux ratio at 50 µM at ABCG2 [7] was determined as 1.44; in [16], 1.04.
Consider `COc1ccnc(C[S@@+]([O-])c2nc3cc(OC(F)F)ccc3[nH]2)c1OC`, for which the Papp in data set [1] is 42.2 uL/hr/cm2; in data set [2], 79.6 uL/hr/cm2; in [3], 240 uL/hr/cm2; in [4] it was 179 uL/hr/cm2; in [8], 79.1 uL/hr/cm2; in data set [9], 126 uL/hr/cm2. The Papp in [10] came to 238 uL/hr/cm2; in data set [11], 229 uL/hr/cm2; in [12] it was 162 uL/hr/cm2; in data set [14], 117 uL/hr/cm2; in [15], 126 uL/hr/cm2. Moreover, the efflux ratio at 3 µM was determined as 8.61 on ABCG2 [5] and 18.7 at ABCG2 [13]. Further, the efflux ratio at 10 µM on ABCG2 [6] is 5.81. Moreover, the figures for the efflux ratio at 50 µM (on ABCG2 [7]; in data set [16]) were 2.45 and 1.09, respectively.

The record behind these values is ChEMBL document CHEMBL3525931, “Stereoselective interaction of pantoprazole with ABCG2. II. In vitro flux analysis” (Drug Metab Dispos, 2012).
